For data set [1], the target named is T1, PI3-kinase p110-alpha/p85-alpha (Homo sapiens, UniProt P42336). Nature of the data set: Inhibition of PI3K p110alpha/p85alpha. It counts as protein-complex assay. The essentials:
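Biochemical kinase assay following the kit manufacturer's protocol with a modified kinase buffer (50 mM HEPES pH 7.5, 3 mM MgCl2, 100 mM NaCl, 1 mM EGTA, 0.04% CHAPS, 2 mM TCEP, 0.01 mg/ml BGG); 10 nM enzyme; ATP 50 µM; values are averages of two independent experiments, each in duplicate.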

The target in data set [2] is T1, PI3-kinase p110-alpha/p85-alpha. Nature of the data set: Inhibition of PI3K p110alpha/p85alpha-mediated AKT1 phosphorylation at Ser473 in human U2OS cells. It counts as cell-based. In outline: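 Endogenous phospho-Akt1 (Ser473) measured in U2OS osteosarcoma cells kept in 0.1% FBS and then serum-stimulated; read-out by cell-based ELISA with femto chemiluminescent substrate.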

A short description of data set [3]: Metabolic stability in human liver microsomes assessed as compound remaining at 1 uM after 30 mins.
Data set [4] can be described thus: Metabolic stability in mouse liver microsomes assessed as compound remaining at 1 uM after 30 mins.
The target in data set [5] is T2, CYP1A2 (Homo sapiens, UniProt P05177).
T2 sequence (P05177 whole entry): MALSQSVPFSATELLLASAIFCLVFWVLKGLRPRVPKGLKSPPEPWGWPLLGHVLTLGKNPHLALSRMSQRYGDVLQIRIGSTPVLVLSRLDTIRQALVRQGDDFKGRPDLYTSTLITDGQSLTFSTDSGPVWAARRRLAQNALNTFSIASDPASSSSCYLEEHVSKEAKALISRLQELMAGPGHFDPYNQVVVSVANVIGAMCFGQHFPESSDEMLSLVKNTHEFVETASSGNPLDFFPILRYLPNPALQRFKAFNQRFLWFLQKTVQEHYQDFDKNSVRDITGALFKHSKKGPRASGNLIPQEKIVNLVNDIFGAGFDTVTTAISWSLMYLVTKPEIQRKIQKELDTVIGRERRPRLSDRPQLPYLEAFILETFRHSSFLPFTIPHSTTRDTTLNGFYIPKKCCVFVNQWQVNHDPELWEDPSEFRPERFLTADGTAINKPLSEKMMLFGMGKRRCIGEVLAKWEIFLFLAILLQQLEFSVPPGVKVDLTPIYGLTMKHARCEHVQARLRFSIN
Nature of the data set: Inhibition of CYP1A2 at 10 uM. It counts as ADME. The essentials:
(§1)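 CYP isoform panel (1A2, 2C9, 2C19, 2D6, 3A4); percent inhibition recorded at 10 µM test compound; run in duplicate by an outside contractor.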

For data set [6], the target named is CYP2C9 (Homo sapiens, UniProt P11712). Nature of the data set: Inhibition of CYP2C9 at 10 uM. It counts as ADME. In outline:
as §1

Data set [7] concerns the target CYP2C19 (Homo sapiens, UniProt P33261). Nature of the data set: Inhibition of CYP2C19 at 10 uM. It counts as ADME. The essentials: as §1
Data set [8] addresses CYP2D6 (Homo sapiens, UniProt P10635). Nature of the data set: Inhibition of CYP2D6 at 10 uM. It counts as ADME. In outline:
as §1

Data set [9] has as its target CYP3A4 (Homo sapiens, UniProt P08684). Nature of the data set: Inhibition of CYP3A4 at 10 uM. The class given is ADME. In outline: as §1

Structures are written as SMILES.

T1 sequence (P27986 whole entry): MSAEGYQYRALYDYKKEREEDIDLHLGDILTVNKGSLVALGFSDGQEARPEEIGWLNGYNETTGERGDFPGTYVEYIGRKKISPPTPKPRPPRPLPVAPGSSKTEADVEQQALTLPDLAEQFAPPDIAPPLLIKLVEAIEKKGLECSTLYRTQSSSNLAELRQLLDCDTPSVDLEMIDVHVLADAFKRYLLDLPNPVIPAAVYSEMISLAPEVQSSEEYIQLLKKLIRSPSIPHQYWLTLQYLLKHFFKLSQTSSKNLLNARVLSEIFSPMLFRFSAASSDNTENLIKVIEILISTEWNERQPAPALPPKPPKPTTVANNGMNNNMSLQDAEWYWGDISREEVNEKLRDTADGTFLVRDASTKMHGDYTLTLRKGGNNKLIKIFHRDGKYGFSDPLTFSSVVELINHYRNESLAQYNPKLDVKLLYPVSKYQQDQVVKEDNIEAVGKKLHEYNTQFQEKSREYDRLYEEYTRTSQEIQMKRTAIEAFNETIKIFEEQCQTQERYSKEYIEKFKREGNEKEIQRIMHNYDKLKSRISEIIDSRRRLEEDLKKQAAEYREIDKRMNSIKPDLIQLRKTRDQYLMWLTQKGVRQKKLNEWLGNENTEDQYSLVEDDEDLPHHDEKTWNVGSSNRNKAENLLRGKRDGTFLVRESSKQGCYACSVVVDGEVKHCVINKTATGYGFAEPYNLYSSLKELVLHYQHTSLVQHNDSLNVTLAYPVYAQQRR
T1 sequence (P42336 whole entry): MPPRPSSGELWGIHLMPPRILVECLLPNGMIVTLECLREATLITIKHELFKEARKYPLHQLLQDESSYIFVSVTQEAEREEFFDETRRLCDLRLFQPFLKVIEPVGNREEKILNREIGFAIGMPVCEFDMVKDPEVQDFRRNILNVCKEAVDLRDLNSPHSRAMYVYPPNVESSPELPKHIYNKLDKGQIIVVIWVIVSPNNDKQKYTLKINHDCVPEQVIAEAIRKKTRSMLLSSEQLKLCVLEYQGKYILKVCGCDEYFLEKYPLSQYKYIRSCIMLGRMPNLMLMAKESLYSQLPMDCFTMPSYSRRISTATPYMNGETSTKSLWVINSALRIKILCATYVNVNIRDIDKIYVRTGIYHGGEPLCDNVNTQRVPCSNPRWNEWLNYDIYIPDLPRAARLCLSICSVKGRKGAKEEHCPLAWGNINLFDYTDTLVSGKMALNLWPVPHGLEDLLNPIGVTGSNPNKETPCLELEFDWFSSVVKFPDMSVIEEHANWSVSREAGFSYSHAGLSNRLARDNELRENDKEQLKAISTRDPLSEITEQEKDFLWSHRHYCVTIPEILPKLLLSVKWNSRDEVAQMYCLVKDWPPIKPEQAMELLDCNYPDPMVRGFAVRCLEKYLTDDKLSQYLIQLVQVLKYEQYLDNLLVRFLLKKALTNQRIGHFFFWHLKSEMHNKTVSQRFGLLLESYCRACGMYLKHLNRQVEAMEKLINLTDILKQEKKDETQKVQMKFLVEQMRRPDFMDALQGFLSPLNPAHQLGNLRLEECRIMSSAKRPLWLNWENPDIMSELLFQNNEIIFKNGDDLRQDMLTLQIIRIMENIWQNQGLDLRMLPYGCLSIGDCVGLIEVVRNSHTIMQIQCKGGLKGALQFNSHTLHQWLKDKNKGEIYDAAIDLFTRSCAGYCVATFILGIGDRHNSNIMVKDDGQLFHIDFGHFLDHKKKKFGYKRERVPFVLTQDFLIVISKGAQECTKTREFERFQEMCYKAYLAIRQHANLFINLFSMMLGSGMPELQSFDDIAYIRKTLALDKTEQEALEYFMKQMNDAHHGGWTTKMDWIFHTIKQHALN
Sequence of CYP2D6 (P10635 whole entry): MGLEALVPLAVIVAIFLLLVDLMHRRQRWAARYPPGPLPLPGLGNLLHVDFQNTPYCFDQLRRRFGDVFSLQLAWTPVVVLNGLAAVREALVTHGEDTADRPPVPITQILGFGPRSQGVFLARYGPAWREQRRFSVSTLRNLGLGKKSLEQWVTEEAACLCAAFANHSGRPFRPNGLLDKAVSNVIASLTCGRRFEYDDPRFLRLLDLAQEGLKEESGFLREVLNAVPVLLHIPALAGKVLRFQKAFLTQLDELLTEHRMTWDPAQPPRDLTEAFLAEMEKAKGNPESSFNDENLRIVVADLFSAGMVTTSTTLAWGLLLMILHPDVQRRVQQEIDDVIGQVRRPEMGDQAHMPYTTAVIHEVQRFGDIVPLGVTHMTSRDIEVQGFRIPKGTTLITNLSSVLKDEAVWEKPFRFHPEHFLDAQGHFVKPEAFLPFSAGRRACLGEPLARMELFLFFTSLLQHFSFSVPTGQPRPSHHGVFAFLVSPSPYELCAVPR
Sequence of CYP2C19 (P33261 whole entry): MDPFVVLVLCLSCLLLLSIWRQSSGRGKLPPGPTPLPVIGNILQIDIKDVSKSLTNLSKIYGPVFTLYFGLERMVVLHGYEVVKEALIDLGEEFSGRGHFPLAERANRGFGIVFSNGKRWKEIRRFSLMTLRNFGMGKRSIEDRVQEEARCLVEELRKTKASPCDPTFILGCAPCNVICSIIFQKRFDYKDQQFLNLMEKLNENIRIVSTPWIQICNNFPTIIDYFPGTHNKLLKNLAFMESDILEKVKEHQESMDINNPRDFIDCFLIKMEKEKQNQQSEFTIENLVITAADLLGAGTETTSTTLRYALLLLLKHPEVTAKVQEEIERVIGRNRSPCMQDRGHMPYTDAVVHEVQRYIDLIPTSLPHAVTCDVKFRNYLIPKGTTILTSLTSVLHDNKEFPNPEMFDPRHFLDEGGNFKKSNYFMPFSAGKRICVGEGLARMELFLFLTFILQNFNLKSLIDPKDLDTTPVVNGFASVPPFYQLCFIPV
Sequence of CYP3A4 (P08684 whole entry): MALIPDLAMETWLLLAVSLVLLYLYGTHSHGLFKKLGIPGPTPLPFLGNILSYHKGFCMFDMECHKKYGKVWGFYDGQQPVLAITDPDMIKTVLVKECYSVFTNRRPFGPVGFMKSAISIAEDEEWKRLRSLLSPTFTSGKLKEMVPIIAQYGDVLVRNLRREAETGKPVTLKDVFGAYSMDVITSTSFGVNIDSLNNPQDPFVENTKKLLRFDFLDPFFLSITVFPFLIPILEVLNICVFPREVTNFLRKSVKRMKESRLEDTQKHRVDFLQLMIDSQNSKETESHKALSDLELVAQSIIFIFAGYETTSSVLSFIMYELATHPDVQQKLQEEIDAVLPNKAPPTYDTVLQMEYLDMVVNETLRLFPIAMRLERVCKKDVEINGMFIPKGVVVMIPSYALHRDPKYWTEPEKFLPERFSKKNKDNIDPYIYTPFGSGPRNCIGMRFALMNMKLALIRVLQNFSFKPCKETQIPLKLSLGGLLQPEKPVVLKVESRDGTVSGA
Sequence of CYP2C9 (P11712 whole entry): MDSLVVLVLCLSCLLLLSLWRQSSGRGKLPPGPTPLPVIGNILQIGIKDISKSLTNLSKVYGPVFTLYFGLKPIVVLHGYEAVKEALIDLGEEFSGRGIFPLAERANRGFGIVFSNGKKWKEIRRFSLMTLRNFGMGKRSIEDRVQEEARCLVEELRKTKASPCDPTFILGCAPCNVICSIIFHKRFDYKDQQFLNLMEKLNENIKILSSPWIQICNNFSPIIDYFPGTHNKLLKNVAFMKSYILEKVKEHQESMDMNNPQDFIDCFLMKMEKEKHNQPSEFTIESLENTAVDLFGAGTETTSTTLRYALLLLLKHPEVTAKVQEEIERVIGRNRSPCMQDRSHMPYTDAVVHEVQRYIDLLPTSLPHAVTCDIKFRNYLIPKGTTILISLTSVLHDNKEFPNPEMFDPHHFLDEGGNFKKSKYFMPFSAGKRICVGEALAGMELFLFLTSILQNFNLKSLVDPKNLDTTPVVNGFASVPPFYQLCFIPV

Compound `Oc1cccc(-c2cn3c(N4CCNCC4)cnc3c(N3CCOCC3)n2)c1` came in with an IC50 in data set [1] of 0.897 µM.

`NC(=O)c1cn2cc(-c3cccc4[nH]ncc34)nc(N3CCOCC3)c2n1` yielded an IC50 in data set [1] of 0.107 µM. In data set [2], this compound registered an EC50 of 0.138 µM.

In the case of `COCCNC(=O)c1cn2cc(-c3cccc4[nH]ncc34)nc(N3CCOCC3)c2n1`, in [1], the IC50 was 0.05 µM. In data set [2], this compound came in with an EC50 of 0.2 µM. Moreover, the share remaining at 0.5 h, 1 µM stood at 75% in data set [3] and 62% in data set [4]. Further, the inhibition at 10 µM in [5], in data set [6], in data set [7], in [8] and in data set [9] was less than 25% in each case.

In data set [1], `CN1CCN(c2cnc3c(N4CCOCC4)nc(-c4cccc(O)c4)cn23)CC1` had an IC50 of 0.512 µM.

As for `CN(C)CCNC(=O)c1cn2cc(-c3cccc4[nH]ncc34)nc(N3CCOCC3)c2n1`, the IC50 in data set [1] came out at 0.035 µM. The same compound displayed an EC50 in [2] of 0.976 µM.

Take `CCNC(=O)c1cn2cc(-c3cccc4[nH]ncc34)nc(N3CCOCC3)c2n1`: the EC50 in data set [2] stood at 0.713 µM.

As for `CS(=O)(=O)N1CCN(Cc2cc3nc(-c4cccc5[nH]ncc45)nc(N4CCOCC4)c3s2)CC1` [PICTILISIB], the inhibition at 10 µM in data set [5], in data set [6], in [7], in data set [8] and in data set [9] was less than 25% each time.

As for `CN1CCN(Cc2cn3cc(-c4cccc(O)c4)nc(N4CCOCC4)c3n2)CC1`, in data set [1], the IC50 was determined as 2.75 µM.

In the case of `CS(=O)(=O)N1CCN(c2cnc3c(N4CCOCC4)nc(-c4cccc(O)c4)cn23)CC1`, in data set [1], the half-maximal inhibitory concentration (IC50) turned out to be 0.526 µM.

In turn, `Oc1cccc(-c2cn3ccnc3c(N3CCOCC3)n2)c1` yielded an IC50 in data set [1] of 0.197 µM.

As usually defined, the IC50 is the concentration needed to halve the response being measured. High values mean a need for much substance, low ones inhibition by little substance. As usually defined, the EC50 is the concentration giving half of the maximal effect. Low readings indicate a more potent agent, high ones a less potent agent. By share remaining is commonly meant what is left of the initial amount, in per cent. By inhibition is commonly meant the share of the control response that was lost under treatment. A low value points to little suppression.

The values are drawn from ChEMBL document CHEMBL1955823, “Imidazo[1,2-a]pyrazines as novel PI3K inhibitors” (Bioorg Med Chem Lett, 2012).
